Laboratory results: ChEMBL document CHEMBL1155581, “A-Type proanthocyanidin trimers from cranberry that inhibit adherence of uropathogenic P-fimbriated Escherichia coli” (J Nat Prod, 2000)
Calls of active or inactive are those of the source. The rule behind the calls is not given here.

Tests used:
Type in all cases: functional, organism-based
Escherichia coli [1] = assay: Antiadherent activity against P-fimbriated Escherichia coli in human erythrocyte assessed as suppression of agglutination using latex beads coated with P receptor analogue at 2.4 mg/ml
Method in brief: (§1)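 Uropathogenic P-fimbriated E. coli from patient urine, grown in tryptose broth 16 h at 37 °C, then overnight on CFA plates. Washed cells at 5 × 10^8/mL in PBS pH 7.0. Compounds in PBS neutralized with 1 N NaOH, 2-fold serial dilutions, 30 µL with 10 µL bacteria for 10 min at RT with shaking. 3% A1 Rh+ human RBCs or P-receptor-coated latex beads added separately, 20 min RT. Agglutination suppression scored microscopically (+/−).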

Escherichia coli [2] = assay: Antiadherent activity against P-fimbriated Escherichia coli in human erythrocyte assessed as suppression of agglutination using latex beads coated with P receptor analogue at 1.2 mg/ml; method in brief: as §1
Escherichia coli [3] = assay: Antiadherent activity against P-fimbriated Escherichia coli in human erythrocyte assessed as suppression of agglutination using latex beads coated with P receptor analogue at 0.6 mg/ml; method in brief: as §1
Escherichia coli [4] = assay: Antiadherent activity against P-fimbriated Escherichia coli in human erythrocyte assessed as suppression of agglutination using latex beads coated with P receptor analogue at 0.15 mg/ml; method in brief: as §1
Escherichia coli [5] = assay: Antiadherent activity against P-fimbriated Escherichia coli in human erythrocyte assessed as suppression of agglutination using latex beads coated with P receptor analogue at 0.3 mg/ml; method in brief: as §1

Question: Which results are given for `Oc1cc(O)c2c(c1)O[C@H](c1ccc(O)c(O)c1)[C@H](O)[C@H]2c1c(O)cc(O)c2c1O[C@@]1(c3ccc(O)c(O)c3)Oc3cc(O)c4c(c3[C@@H]2[C@H]1O)O[C@H](c1ccc(O)c(O)c1)[C@H](O)C4`?
Answer: Activity (Escherichia coli [1]): Active; Activity (Escherichia coli [2]): Active; Activity (Escherichia coli [3]): Active; Activity (Escherichia coli [4]): inactive; Activity (Escherichia coli [5]): inactive

Question: Which results are given for `Oc1cc(O)c2c(c1)O[C@@]1(c3ccc(O)c(O)c3)Oc3cc(O)c4c(c3[C@@H]2[C@H]1O)O[C@H](c1ccc(O)c(O)c1)[C@H](O)C4`?
Answer: Activity (Escherichia coli [1]): Active; Activity (Escherichia coli [2]): inactive; Activity (Escherichia coli [3]): inactive; Activity (Escherichia coli [4]): inactive; Activity (Escherichia coli [5]): inactive

Question: For `Oc1cc(O)c2c(c1)O[C@H](c1ccc(O)c(O)c1)[C@H](O)[C@H]2c1c(O)cc(O)c2c1O[C@H](c1ccc(O)c(O)c1)[C@H](O)C2`, which Activity (Escherichia coli [1]) is on record?
Answer: inactive

Question: What about the Activity (Escherichia coli [2]) of the same compound?
Answer: inactive

Question: What about the Activity (Escherichia coli [3]) of the same compound?
Answer: inactive

Question: And the Activity (Escherichia coli [4])?
Answer: inactive

Question: What about the Activity (Escherichia coli [5]) of the same compound?
Answer: inactive

Question: What does the source list for `Oc1cc(O)c2c(c1)O[C@@]1(c3ccc(O)c(O)c3)Oc3cc(O)c4c(c3[C@@H]2[C@H]1O)O[C@H](c1ccc(O)c(O)c1)[C@H](O)[C@H]4c1c(O)cc(O)c2c1O[C@H](c1ccc(O)c(O)c1)[C@H](O)C2` [CINNAMTANNIN B1]?
Answer: Activity (Escherichia coli [1]): Active; Activity (Escherichia coli [2]): Active; Activity (Escherichia coli [3]): Active; Activity (Escherichia coli [4]): Not Active; Activity (Escherichia coli [5]): Active

Question: With `Oc1cc(O)c2c(c1)O[C@H](c1ccc(O)c(O)c1)[C@H](O)[C@H]2c1c(O)cc2c(c1O)[C@@H]1c3c(cc(O)c4c3O[C@H](c3ccc(O)c(O)c3)[C@H](O)C4)O[C@](c3ccc(O)c(O)c3)(O2)[C@@H]1O` as the compound, how does the Activity (Escherichia coli [1]) read?
Answer: Active

Question: And the Activity (Escherichia coli [2])?
Answer: Active

Question: What about the Activity (Escherichia coli [3]) of the same compound?
Answer: Active

Question: What about the Activity (Escherichia coli [4]) of the same compound?
Answer: inactive

Question: What about the Activity (Escherichia coli [5]) of the same compound?
Answer: Active

Question: Which results are given for `Oc1cc(O)c2c(c1)O[C@H](c1ccc(O)c(O)c1)[C@H](O)C2`?
Answer: Activity (Escherichia coli [1]): inactive; Activity (Escherichia coli [2]): inactive; Activity (Escherichia coli [3]): inactive; Activity (Escherichia coli [4]): inactive; Activity (Escherichia coli [5]): inactive
